Test results from publication PMC6044914 (ACS Omega, 2017).
Values after ≈ are worked out from the molar mass of the structure shown. Where two headings read alike, the source gives them in different places.

Key:
[1] = Pharmacokinetic profiling in the rat; type: in vivo; conditions: plasma; for bioavailability: oral; for AUC: po
[2] = system: Vero cells; conditions: for TC50: African green monkey
[3] = system: M. tuberculosis H37Rv (London Pride); assay: microbe, parasite or virus in culture; type: cell-based, Mycobacterium tuberculosis; conditions: for MIC: Mycobacterium tuberculosis, H37RV; for activity against M. tuberculosis (in words): SAR discussion
[4] = system: E. coli DH5α; assay: Spectrum, MIC99 by serial dilution agar method; type: cell-based; conditions: Escherichia coli, read-out: MIC (μM) E. coli
In short: (§1)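 Serial-dilution agar MIC99 with test compound in the agar. Organisms were grown on different media: B. subtilis Marburg on nutrient agar, E. coli DH5α and S. aureus RN4220 on LB agar, M. smegmatis mc2155 on Middlebrook 7H10 + 10% v/v OADC, P. aeruginosa BAA 47 PA0 on tryptic soy agar, S. cerevisiae Y187 on YPD agar. Late-log culture was plated and incubated at 37 °C until large colonies formed on no-compound plates. MIC99 is the lowest concentration giving <1% growth.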

[5] = system: S. cerevisiae Y187; assay: Spectrum, MIC99 by serial dilution agar method; type: cell-based, Saccharomyces cerevisiae; conditions: for MIC: Saccharomyces cerevisiae, Y187, read-out: MIC (μM) Sa. cerevisiae
In short: as §1

[6] = system: B. subtilis Marburg; assay: Spectrum, MIC99 by serial dilution agar method; type: cell-based; conditions: Bacillus subtilis, read-out: MIC (μM) B. subtilis
In short: as §1

[7] = system: M. smegmatis mc^2155; assay: Spectrum, MIC99 by serial dilution agar method; type: cell-based, Mycobacterium smegmatis
In short: as §1

[8] = system: S. aureus RN4220; assay: Spectrum, MIC99 by serial dilution agar method; type: cell-based, Staphylococcus aureus; conditions: for MIC: Staphylococcus aureus, RN4220, read-out: MIC (μM) St. aureus
In short: as §1

[9] = system: replicating M. tuberculosis; assay: Kill kinetics in replicating conditions; type: cell-based, Mycobacterium tuberculosis; conditions: for bactericidal activity against replicating M. tuberculosis (in words): aerobic conditions; for concentration at which bactericidal, replicating M. tuberculosis: bactericidal = at least 3 logs kill in 21 days
[10] = system: P. aeruginosa BAA 47 PA0; assay: Spectrum, MIC99 by serial dilution agar method; type: cell-based; conditions: Pseudomonas aeruginosa, BAA47, read-out: MIC (μM) P. aeruginosa
In short: as §1

[11] = system: nonreplicating M. tuberculosis (nutrient starvation); assay: Kill kinetics under starvation; type: cell-based, Mycobacterium tuberculosis; conditions: for concentration at which bactericidal, nonreplicating M. tuberculosis: concentrations as low as
[12] = system: nonreplicating M. tuberculosis (nutrient starvation); conditions: previous work; cited from earlier work
[13] = rats; rapidly metabolized; cited from earlier work

Row | Structure (SMILES) | Vd [1] [L/kg] | clearance [1] [mL/min/kg] | bioavailability [1] [%] | TC50 [2] [µM] | MIC ([3]; 120 h) [µM] | MIC [4] [µM] | activity against M. tuberculosis (in words) [3] | MIC [5] [µM] | MIC [6] [µM] | MIC [8] [µM] | bactericidal activity against replicating M. tuberculosis (in words) [9] | MIC [10] [µM] | MIC [3] [µM] | other results
1 | Cc1cccc(C(=O)Nc2ncc([N+](=O)[O-])s2)c1O [compound 13, 2-Hydroxy-3-methyl-N-(5-nitrothiazol-2-yl)benzamide] | 0.16 ± 0.012 | 8.96 ± 0.51 | 72.5 ± 18.4 | – | – | – | – | – | – | – | – | – | – | –
2 | O=C(Nc1ncc([N+](=O)[O-])s1)c1ccccc1O [compound 2, 2-Hydroxy-N-(5-nitrothiazol-2-yl)benzamide, reference compound] | 0.698 ± 0.327 | 57.5 ± 3.3 | 5.8 ± 0.1 | >20 | 20 (≈ 5.3 µg/mL) | – | – | – | – | – | – | – | – | AUC [1]: 167 ± 10 ng·h/mL
3 | O=C(Nc1ncc([N+](=O)[O-])s1)c1ccccn1 [compound 19, N-(5-Nitrothiazol-2-yl)picolinamide] | – | – | – | 20 | 2.4 ± 0.0071 (≈ 0.601 µg/mL) | > 100 | improved activity | 12.5 (≈ 3.13 µg/mL) | 3.1 (≈ 0.776 µg/mL) | > 100 | bactericidal | > 100 | – | susceptibility of S. cerevisiae (in words) [5]: sensitive; susceptibility of M. smegmatis (in words) [7]: sensitive; concentration at which bactericidal, replicating M. tuberculosis [9]: ≥ 5 times the MIC; bactericidal activity under nonreplicating conditions (in words) [11]: bactericidal activity; concentration at which bactericidal, nonreplicating M. tuberculosis [11]: ≤ 1.25 × MIC
4 | O=C(Nc1ncc([N+](=O)[O-])s1)C1CCCCC1 [compound 28, N-(5-Nitrothiazol-2-yl)cyclohexanecarboxamide] | 0.68 ± 0.12 | 69.8 ± 4.3 | 17.5 ± 4.2 | – | – | – | loss of activity | – | – | – | – | – | > 20 | AUC [1]: 418 ± 96 ng·h/mL
5 | O=C(Nc1ccccc1)Nc1ncc([N+](=O)[O-])s1 [compound 37, 1-(5-Nitrothiazol-2-yl)-3-phenylurea] | – | – | – | – | – | > 100 | comparable activity to the parent compound 1 | > 100 | 50 (≈ 13.2 µg/mL) | 50 (≈ 13.2 µg/mL) | bactericidal activity | > 100 | 17 ± 4.2 (≈ 4.49 µg/mL) | susceptibility of S. aureus (in words) [8]: sensitive; concentration at which bactericidal, replicating M. tuberculosis [9]: equivalent to the MIC; kill of replicating M. tuberculosis ([9]; in 21 days, at concentrations equivalent to the MIC): at least 3 logs; bactericidal activity under nonreplicating conditions (in words) [11]: bactericidal activity; concentration at which bactericidal, nonreplicating M. tuberculosis [11]: ≤ 1.25 × MIC
6 | O=C(Nc1ncc([N+](=O)[O-])s1)c1ccccc1 [compound 4, N-(5-nitrothiazol-2-yl)benzamide] | 0.18 ± 0.006 | 6.1 ± 0.5 | 63.5 ± 6.9 | – | – | – | – | – | – | – | – | – | – | –
7 | CC(=O)Oc1ccccc1C(=O)Nc1ncc([N+](=O)[O-])s1 [compound 1, 2-(5-Nitrothiazol-2-ylcarbamoyl)phenyl Acetate, reference compound] | – | – | – | >20 | 14 | – | – | – | – | – | – | – | – | MIC ([3]; read-out: minimum inhibitory concentration (MIC)): 14 µM; activity against nonreplicating or persistent M. tuberculosis (in words) [12]: good activity; detection in plasma or urine [13]: not detectable
8 | CCC(C)(C)C(=O)Oc1ccccc1C(=O)Nc1ncc([N+](=O)[O-])s1 [compound 8, 2-((5-Nitrothiazol-2-yl)carbamoyl)phenyl 2,2-Dimethylbutanoate] | – | – | – | 6.2 | 1.4 ± 0.07 (≈ 0.509 µg/mL) | > 25 | showed activity | > 100 | 1 (≈ 0.363 µg/mL) | > 50 | rapidly bactericidal | > 100 | – | improvement in activity relative to 1 [3]: 10 fold; kill of replicating M. tuberculosis ([9]; in 7 days at 10× MIC): > 4 log
9 | O=C(Nc1nc(-c2ccccn2)c([N+](=O)[O-])s1)c1ccccn1 [compound 53, N-(5-Nitro-4-(pyridin-2-yl)thiazol-2-yl)picolinamide] | – | – | – | 6.4 | – | – | some activity | – | – | – | – | – | 8.5 ± 2.1 (≈ 2.78 µg/mL) | cytotoxicity (in words) ([2]; Vero cells): cytotoxicity
